Assay outcomes from PubChem BioAssay.
Rows were chosen to be rich in hits. Some 2% of all compounds tested hit in one or more screens of this group.
NSD2 HMT inh = NSD2 histone methyltransferase inhibitors, primary screen, biochemical, AlphaScreen, single concentration, set 2. actives 0.54% (n = 310,000). NSD2 peptide methylation, 120 min. AID 743445, 2014. inhibition, % at 12.5 µM. Histone-lysine N-methyltransferase NSD2 (Homo sapiens), O96028; in the data active means inhibition above about 50%
ARNT-TACC3 inh = disruptors of ARNT/TACC3 protein interaction, primary screen, biochemical, AlphaScreen, single concentration. Transforming acidic coiled-coil-containing protein 3 (Homo sapiens), Q9Y6A5. AlphaScreen His-ARNT PAS-B/GST-TACC3 binding, luminescence; TACC3 fragment carries E629A point mutation. inhibition, % at 9.99 µM. actives 0.66% (n = 390,000). AID 623870, 2012;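 active means mean inhibition of replicates at least 50% and at least half of replicates each reaching 50%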
sPLA2-III inh = human group III sPLA2 inhibitors, primary screen, biochemical, QFRET, BODIPY PC-A2 liposome substrate | Group 3 secretory phospholipase A2 (Homo sapiens), Q9NZ20 | QFRET BODIPY PC-A2 liposome hydrolysis, fluorescence | inhibition, % at 12.2 µM | actives 0.56% (n = 370,000);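 active means inhibition above mean plus 3 SD of compounds lying within the high and low control bounds, cut at about 19% in these data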
Target sequence (Q9NZ20 whole entry, looked up): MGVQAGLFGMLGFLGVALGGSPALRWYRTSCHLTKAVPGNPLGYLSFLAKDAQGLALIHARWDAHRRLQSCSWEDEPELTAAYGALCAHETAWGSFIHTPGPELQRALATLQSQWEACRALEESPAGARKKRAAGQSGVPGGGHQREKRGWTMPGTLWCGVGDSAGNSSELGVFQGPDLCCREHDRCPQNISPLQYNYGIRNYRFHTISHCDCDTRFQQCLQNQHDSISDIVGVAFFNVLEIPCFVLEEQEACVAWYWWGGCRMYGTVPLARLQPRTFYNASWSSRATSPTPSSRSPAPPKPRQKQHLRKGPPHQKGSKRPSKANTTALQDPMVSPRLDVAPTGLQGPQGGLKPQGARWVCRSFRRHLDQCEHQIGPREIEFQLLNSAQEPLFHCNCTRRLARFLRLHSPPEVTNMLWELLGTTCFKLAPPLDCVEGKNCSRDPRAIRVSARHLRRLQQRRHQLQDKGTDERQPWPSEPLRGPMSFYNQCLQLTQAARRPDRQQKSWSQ
SR-BI HDL uptake = inhibitors of SR-BI mediated HDL lipid uptake, primary screen, ldlA[mSR-BI] cells, fluorescence, single point. Scavenger receptor class B member 1 (Mus musculus), Q61009. ldlA[mSR-BI] CHO cells, DiI-HDL uptake fluorescence, 3 h. inhibition, % at 12.5 µM. actives 0.96% (n = 320,000). AID 488896, 2010;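 active means mean replicate inhibition of at least 70% and a set share of replicates each scoring 70 or more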
SR-BI uptake up = activators of SR-BI mediated DiI-HDL uptake, primary screen, ldlA[mSR-BI] CHO cells, DiI fluorescence | 3 h; 100 = double the neutral-control signal | activation, % at 12.5 µM | actives 0.096% (n = 320,000) | AID 504775, 2011;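 active means mean replicate activation of at least 60% and every replicate at or above 60%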
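Assay system: LDL receptor-deficient CHO ldlA cells overexpressing murine SR-BI / Medium: BSA-supplemented, HEPES-buffered Ham's F12, pH 7.4 / Probe or stimulus: DiI-labelled HDL at 10 µg/mL final / Timing: compound with DiI-HDL co-incubation, 3 h at 37 °C / Technique: bottom-read cell fluorescence after medium removal, ex 550/em 595 nm / Measure: HDL uptake via cellular fluorescence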
XiGFP reactiv = activators of inactive X chromosome reactivation, primary screen, imaging, XiGFP fibroblasts, GFP high-content imaging, set 2. XiGFP mouse fibroblasts, % GFP-positive cells imaging, 3 d; cells co-treated with 5-aza-dC sensitizer; scaled so ellipticine positive control = 100%. activation, % at 7.58 µM. actives 0.055% (n = 360,000). AID 743238, 2013;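 active means mean normalized replicate activation at least 10% and every replicate at or above 10%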
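Material: XiGFP fibroblasts, SV40-immortalized. Buffer or medium: DMEM plus 5-aza-dC sensitizer. Compound: single concentration per compound, delivered by pin transfer. Times: 3 days compound exposure. Controls: ellipticine 6 µM.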
hGIII sPLA2 conf = human group III sPLA2 inhibitors, confirmation, biochemical, QFRET, triplicate | shares compounds with sPLA2-III inh | recombinant hGIII-sPLA2, BODIPY PC-A2 QFRET fluorescence | inhibition, % at 12.2 µM | actives 34% (n = 2,000) | AID 743280, 2014;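 active means mean inhibition across triplicates above the hit cutoff set in the earlier primary screen, cut at about 19% in these data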
535nm interf = 535nm fluorescence optical interference, confirmation, artefact control for HGIII-sPLA2 inhibitor project, biochemical, QFRET. shares compounds with sPLA2-III inh. BODIPY FL product fluorescence interference. inhibition, % at 12.2 µM. actives 8.5% (n = 2,000);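 active means average inhibition above the solvent-only control mean plus 3 SD, cut at about 6% in these data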
BODIPY interf DR = 535nm fluorescence optical interference, dose response, artefact control for HGIII-sPLA2 inhibitor project, biochemical, QFRET; shares compounds with sPLA2-III inh; BODIPY FL product fluorescence interference, cell-free; IC50, µM; 240 tested, under 10 active; AID 743455, 2014;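 active means IC50 at or below 10 µM; inactive means IC50 above 10 µM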
Large screens that a line does not name were inactive (follow-up assays come after a bar, where shown).

O=S(=O)(NNc1ccc(Cl)nn1)c1ccc(F)cc1	sPLA2-III inh 19.2 | hGIII sPLA2 conf inactive | 535nm interf 8.3
O=C(NNC(=S)Nc1ccc(F)cc1)C1[C@H]2CCCC[C@@H]12 (some centres not stated)	sPLA2-III inh 24.6 (no result: ARNT-TACC3 inh, SR-BI HDL uptake, SR-BI uptake up) | hGIII sPLA2 conf 22.3 | 535nm interf inactive
Cc1cc(C)cc(C(=O)NCC(=O)OCC(=O)Nc2ccc(C)cc2Br)c1	none (no result: NSD2 HMT inh)
COC(=O)c1cc(Cl)ccc1NCC(N)c1ccccc1 (configuration not stated)	sPLA2-III inh 20.2 (no result: ARNT-TACC3 inh, SR-BI HDL uptake, SR-BI uptake up) | hGIII sPLA2 conf inactive | 535nm interf inactive
O=C(c1ccccc1[N+](=O)[O-])N1N=C(c2ccccc2)CC1(O)C(F)(F)F (configuration not stated)	none
CCOc1ccc(C(=O)Nc2nnc(C(C)C)s2)cc1OCC	SR-BI HDL uptake inconclusive (no result: XiGFP reactiv)
CCOC(=O)C(=O)Nc1ccc([N+](=O)[O-])cc1OC	sPLA2-III inh 23.4 | hGIII sPLA2 conf inactive | 535nm interf inactive
COc1cccc(C(=O)Nc2ccc3c(c2)C(=O)N(C)C[C@H](OC)[C@H](C)CN[C@H](C)CO3)c1	none (no result: NSD2 HMT inh, sPLA2-III inh, SR-BI HDL uptake, SR-BI uptake up)
Cc1ccc(C)c(NC(=S)N2C3CCCC2CC(NC(=O)C2CC2)C3)c1 (configuration not stated)	sPLA2-III inh 21.3 (no result: SR-BI HDL uptake, SR-BI uptake up) | hGIII sPLA2 conf inactive | 535nm interf inactive
C=C1C(C(=O)Nc2ccc(OCC)cc2)C1C(=O)Nc1ccc(OCC)cc1 (configuration not stated)	none (no result: ARNT-TACC3 inh)
O=C(OCc1ccccc1)N1CCC2CC1c1ccc(N3CCNCC3)cc12 (configuration not stated)	sPLA2-III inh 30.9 (no result: NSD2 HMT inh, ARNT-TACC3 inh, SR-BI HDL uptake, SR-BI uptake up) | hGIII sPLA2 conf inactive | 535nm interf inactive
C=CCNC(=S)NNC(=O)CSc1nc2ccccc2s1	sPLA2-III inh 30.2 | hGIII sPLA2 conf 19.7 | 535nm interf inactive
O=S(=O)(NC1CCCC1)c1ccccc1Br	none (no result: NSD2 HMT inh)
CC(=O)c1c(C)[nH]c(-c2ccccc2)c1C	sPLA2-III inh 28.0 (no result: ARNT-TACC3 inh) | hGIII sPLA2 conf inactive | 535nm interf inactive
CCCCN(C)C1=CC2=CC(=C(C#N)C#N)CCC2CC1 (configuration not stated)	XiGFP reactiv inconclusive (no result: ARNT-TACC3 inh)
CCCCc1nc2cc(C(=O)NC(C)c3cnn(C)c3)ccc2o1 (configuration not stated)	none
COc1ccc(N2CCN(C(=S)NC(=O)c3cccs3)CC2)c([N+](=O)[O-])c1	sPLA2-III inh 26.3 | hGIII sPLA2 conf 27.5 | 535nm interf inactive
CN(Cc1ccccc1)C(=O)COC(=O)c1ccc(Br)c(S(=O)(=O)N2CCOCC2)c1	none
COc1cc2c(cc1NC(=O)c1ccccc1-c1ccccc1C(=O)O)-c1ccccc1C2	none (no result: ARNT-TACC3 inh, SR-BI HDL uptake, SR-BI uptake up)
CCc1ccc(C(=O)NCc2ccc(Cl)cc2)cc1	sPLA2-III inh 20.5 (no result: ARNT-TACC3 inh) | hGIII sPLA2 conf inactive | 535nm interf inactive
COc1ccc2sc(-c3ccccc3OC)c(-c3ccc(SC)cc3)c2c1	none (no result: NSD2 HMT inh, ARNT-TACC3 inh, SR-BI HDL uptake, SR-BI uptake up)
COc1ccc(NC(=S)N2CCN(c3ccc4c(c3)C3CCN(C(=O)OCc5ccccc5)C4C3)CC2)c(OC)c1 (configuration not stated)	sPLA2-III inh 24.7 (no result: NSD2 HMT inh, ARNT-TACC3 inh, SR-BI HDL uptake, SR-BI uptake up) | hGIII sPLA2 conf inactive | 535nm interf inactive
CC(C)CC(N)c1csc(NC(=O)Nc2ccccc2C(C)C)n1 (configuration not stated)	sPLA2-III inh 22.5 (no result: ARNT-TACC3 inh, SR-BI HDL uptake, SR-BI uptake up) | hGIII sPLA2 conf inactive | 535nm interf inactive
CC[C@H]1CC=CC[C@H](C)Oc2ccccc2C(=O)N(C)[C@@H](C)C(=O)N1 (mixture of isomers)	none (no result: NSD2 HMT inh, ARNT-TACC3 inh, sPLA2-III inh, SR-BI HDL uptake, SR-BI uptake up)
COc1cc(/C=C(/C#N)C(=O)Nc2cc(C(F)(F)F)ccc2Cl)ccc1OCC(=O)Nc1cccc(C(F)(F)F)c1	none
CC(OC(=O)C1=COCCO1)C(=O)NC1CCCCC1C (configuration not stated)	none
S=C(Nc1ccc(Cl)cc1)c1nc2ccccc2[nH]1	sPLA2-III inh 30.2, SR-BI HDL uptake 123.3 | hGIII sPLA2 conf 35.7 | 535nm interf inactive | BODIPY interf DR inactive
O=C(CN1CCN(Cc2ccccc2)CC1)N1CCN(c2ccccc2)CC1	none
CN(C)CCNC(=O)c1ccc(CS(=O)(=O)c2c(Cl)cccc2Cl)o1	none (no result: NSD2 HMT inh)
CC(C)c1ccc(NC(=O)Nc2nc(C(N)COCc3ccccc3)cs2)cc1 (configuration not stated)	sPLA2-III inh 21.7 (no result: ARNT-TACC3 inh, SR-BI HDL uptake, SR-BI uptake up) | hGIII sPLA2 conf inactive | 535nm interf inactive
COc1ccc(NCc2ccc([N+](=O)[O-])s2)c(OC)c1	sPLA2-III inh 24.8 | hGIII sPLA2 conf inactive | 535nm interf inactive
CC1(C)CC(=O)C=C(Nc2ccccn2)C1	none (no result: XiGFP reactiv)
C(=N\Nc1ccccn1)/c1cccnc1	none
Cc1cccc(NC(=S)NNC(=O)c2csc(C)c2)c1	sPLA2-III inh 26.9 | hGIII sPLA2 conf 38.3 | 535nm interf inactive | BODIPY interf DR inactive
Cc1nc(C)c(-c2csc(Nc3cccc(O)c3)n2)s1	none
CCOC(=O)N1CCN(C(=O)CSc2nc(CC)nc3c2c(=O)n(C)c(=O)n3C)CC1	sPLA2-III inh 20.6 | hGIII sPLA2 conf inactive | 535nm interf inactive
CC1(C)CC(=O)C=C(Nc2ccc(Br)cn2)C1	sPLA2-III inh 21.2 (no result: NSD2 HMT inh, SR-BI HDL uptake, SR-BI uptake up, XiGFP reactiv) | hGIII sPLA2 conf inactive | 535nm interf inactive
